Experimental data from ChEMBL document CHEMBL4257565, “A phenotypic approach to the discovery of compounds that promote non-amyloidogenic processing of the amyloid precursor protein: Toward a new profile of indirect β-secretase inhibitors” (Eur J Med Chem, 2018).
Blank lines part the entries; values can stand above or below the compound they belong to. Activity calls are given as the source filed them. No cut-off for these calls is given here.

Columns and labels:
[1] = target: T1, Beta-secretase 1 (Homo sapiens, UniProt P56817); test: Inhibition of BACE1 in human SH-SY5Y cells harboring wild type APP695 assessed as reduction in amyloid beta (1 to 40) level after 24 hrs by ELISA method; assay type: cell-based
T1 sequence (P56817 whole entry): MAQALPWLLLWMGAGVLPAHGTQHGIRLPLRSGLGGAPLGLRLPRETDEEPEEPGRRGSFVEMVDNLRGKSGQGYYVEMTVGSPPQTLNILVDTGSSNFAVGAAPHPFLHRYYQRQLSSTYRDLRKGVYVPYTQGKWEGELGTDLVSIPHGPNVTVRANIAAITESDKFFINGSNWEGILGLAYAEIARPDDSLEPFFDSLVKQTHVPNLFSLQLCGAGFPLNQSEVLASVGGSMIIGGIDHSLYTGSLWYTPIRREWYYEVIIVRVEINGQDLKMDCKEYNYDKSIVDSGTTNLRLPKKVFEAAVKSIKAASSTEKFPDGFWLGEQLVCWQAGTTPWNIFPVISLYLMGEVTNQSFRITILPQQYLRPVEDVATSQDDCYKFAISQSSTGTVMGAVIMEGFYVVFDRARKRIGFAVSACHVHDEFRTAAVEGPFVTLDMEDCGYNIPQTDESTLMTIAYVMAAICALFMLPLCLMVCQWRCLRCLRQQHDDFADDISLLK
Method in brief: (§1)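 Aβ1-40 and Aβ1-42 levels were measured by ELISA in APPwt-expressing SH-SY5Y cells after compound treatment.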

[2] = target: T1, Beta-secretase 1; test: Inhibition of BACE1 in human SH-SY5Y cells harboring wild type APP695 assessed as increase in AICD level at 3 uM by Western blot method relative to chloroquine; assay type: cell-based
Method in brief: (§2)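 APP C-terminal fragments (αCTFs and AICD) were detected by Western blot and scored as band intensity. Compounds were tested at 1, 3 and 10 µM.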

[3] = target: T1, Beta-secretase 1; test: Inhibition of BACE1 in human SH-SY5Y cells harboring wild type APP695 assessed as increase in alphaCTF level at 3 uM by Western blot method relative to chloroquine; assay type: cell-based; method in brief: as §2
[4] = target: T1, Beta-secretase 1; test: Inhibition of BACE1 in human SH-SY5Y cells harboring wild type APP695 assessed as increase in AICD level at 3 uM by Western blot method relative to untreated control; assay type: cell-based; method in brief: as §2
[5] = target: T1, Beta-secretase 1; test: Inhibition of BACE1 in human SH-SY5Y cells harboring wild type APP695 assessed as increase in alphaCTF level at 3 uM by Western blot method relative to untreated control; assay type: cell-based; method in brief: as §2
[6] = test system: Primary neuron; test: Inhibition of autophagy in C57BL6 mouse primary neuronal cells assessed as increase in lipidation of LC3-1 to LC3-2 up to 5 uM after 24 hrs in presence of autophagic inhibitor BafA1 by DAPI staining based immunofluorescence assay; assay type: functional
Method in brief: (§3)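 Cells were co-treated with compound and the autophagic flux inhibitor bafilomycin A1. p62 and LC3 accumulation were then assessed in SY5Y-APPwt cells and primary neurons.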

[7] = test system: Primary neuron; test: Inhibition of autophagy in C57BL6 mouse primary neuronal cells assessed as increase in p62 expression at 3 uM after 24 hrs by DAPI staining based immunofluorescence assay; assay type: functional
Method in brief: (§4)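 Autophagy markers were quantified against control: p62 expression and lipidation of LC3-I into LC3-II. Accumulation of p62- and LC3-positive vesicles was scored by immunofluorescence. This was done in SY5Y-APPwt cells and primary neurons.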

[8] = test system: SH-SY5Y; test: Inhibition of autophagy in human SH-SY5Y cells harboring wild type APP695 assessed as increase in p62 expression at 5 uM after 24 hrs by DAPI staining based immunofluorescence assay relative to control; assay type: functional; design: scale not given: the % may be the effect or the level left; method in brief: as §4
[9] = target: T1, Beta-secretase 1; test: Inhibition of recombinant human BACE1 at 10 uM using Mca-S-E-[…]-L-D-AEF-R-K(Dnp)-R-R-NH2 as substrate after 60 mins by fluorescence assay relative to control
Method in brief: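 BACE-1 enzymatic activity was followed by cleavage of the fluorogenic peptide Mca-S-E-V-N-L-D-AE-F-R-K(Dnp)-R-R-NH2.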

[10] = target: T1, Beta-secretase 1; test: Inhibition of BACE1 in human SH-SY5Y cells harboring wild type APP695 assessed as reduction in amyloid beta (1 to 42) level up to 5 uM after 24 hrs by ELISA; assay type: cell-based; method in brief: as §1
[11] = test system: Primary neuron; test: Inhibition of autophagy in C57BL6 mouse primary neuronal cells assessed as increase in lipidation of LC3-1 to LC3-2 at 3 uM after 24 hrs by DAPI staining based immunofluorescence assay; assay type: functional; method in brief: as §4
[12] = target: T1, Beta-secretase 1; test: Inhibition of BACE1 in human SH-SY5Y cells harboring wild type APP695 assessed as increase in mature APP level at 5 uM after 24 hrs by ELISA relative to control; assay type: cell-based; design: scale not given: the % may be the effect or the level left; conditions: in the assay text read “by Western blot” for “by ELISA”
Method in brief: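 Full-length APP was resolved and detected with APP-C17 antiserum as two bands. The 110 kDa band is the immature, neosynthesized form and the 115 kDa band is the mature, glycosylated form. Both bands were quantified against the control condition. This was done in SH-SY5Y-APPwt cells and in primary neuronal cultures.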

[13] = target: T1, Beta-secretase 1; test: Inhibition of BACE1 in human SH-SY5Y cells harboring wild type APP695 assessed as reduction in amyloid beta (1 to 40) level up to 5 uM after 24 hrs by ELISA; assay type: cell-based; method in brief: as §1
[14] = target: Beta-secretase 1 (Mus musculus) (UniProt P56818); test: Inhibition of BACE1 in C57BL6 mouse primary neuronal cells assessed as increase in mature APP level at 3 to 5 uM after 24 hrs by DAPI staining based immunofluorescence assay relative to control; design: scale not given: the % may be the effect or the level left
Sequence of Beta-secretase 1 (Mus musculus) (P56818 whole entry): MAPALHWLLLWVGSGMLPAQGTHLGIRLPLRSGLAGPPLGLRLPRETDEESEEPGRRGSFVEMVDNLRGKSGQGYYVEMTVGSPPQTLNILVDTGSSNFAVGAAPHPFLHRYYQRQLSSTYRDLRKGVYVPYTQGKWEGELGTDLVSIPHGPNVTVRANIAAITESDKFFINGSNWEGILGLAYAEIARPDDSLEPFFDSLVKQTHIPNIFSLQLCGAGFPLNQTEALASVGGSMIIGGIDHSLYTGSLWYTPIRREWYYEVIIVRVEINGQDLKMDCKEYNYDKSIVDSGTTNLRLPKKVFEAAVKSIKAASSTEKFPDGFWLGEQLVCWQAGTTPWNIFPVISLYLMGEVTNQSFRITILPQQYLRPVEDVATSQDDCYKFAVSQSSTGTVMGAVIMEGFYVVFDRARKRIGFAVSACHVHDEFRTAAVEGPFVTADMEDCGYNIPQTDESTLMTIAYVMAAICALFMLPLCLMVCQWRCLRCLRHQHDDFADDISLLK

[15] = target: T1, Beta-secretase 1; test: Inhibition of BACE1 in human SH-SY5Y cells harboring wild type APP695 assessed as reduction in sAPPbeta level up to 5 uM after 24 hrs by DAPI staining based electro-chemiluminescence immunoassay; assay type: cell-based
[16] = target: T1, Beta-secretase 1; test: Inhibition of BACE1 in human SH-SY5Y cells harboring wild type APP695 assessed as accumulation of AICD level up to 5 uM after 24 hrs by ELISA; assay type: cell-based
[17] = test system: SH-SY5Y; test: Inhibition of autophagy in human SH-SY5Y cells harboring wild type APP695 assessed as increase in lipidation of LC3-1 to LC3-2 at 5 uM after 24 hrs by DAPI staining based immunofluorescence assay relative to control; assay type: functional; design: scale not given: the % may be the effect or the level left
Method in brief: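 SY5Y-APPwt cells treated at 5 µM alongside untreated control. LC3-I to LC3-II lipidation quantified from western blot bands. LC3- and p62-positive vesicles scored inside cells by immunofluorescence.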

[18] = target: Beta-secretase 1 (Mus musculus) (UniProt P56818); test: Inhibition of BACE1 in C57BL6 mouse primary neuronal cells assessed as accumulation of AICD level up to 5 uM after 24 hrs by DAPI staining based immunofluorescence assay
[19] = test system: SH-SY5Y; test: Inhibition of autophagy in human SH-SY5Y cells harboring wild type APP695 assessed as increase in lipidation of LC3-1 to LC3-2 up to 5 uM after 24 hrs in presence of autophagic inhibitor BafA1 by DAPI staining based immunofluorescence assay; assay type: functional, cell-based; method in brief: as §3
[20] = target: Beta-secretase 1 (Mus musculus) (UniProt P56818); test: Inhibition of BACE1 in C57BL6 mouse primary neuronal cells assessed as accumulation of APP-CTF level up to 5 uM after 24 hrs by DAPI staining based immunofluorescence assay
[21] = Cytotoxicity against C57BL6 mouse primary neuronal cells assessed as reduction in cell viability after 24 hrs by LDH assay; assay type: cell-based; conditions: primary neuron
[22] = target: T1, Beta-secretase 1; test: Inhibition of BACE1 in human SH-SY5Y cells harboring wild type APP695 assessed as accumulation of APP-CTF level up to 5 uM after 24 hrs by ELISA; assay type: cell-based
[23] = test system: SH-SY5Y; test: Cytotoxicity against human SH-SY5Y cells harboring wild type APP695 assessed as reduction in cell viability after 24 hrs by LDH assay; assay type: cell-based
[24] = test system: Primary neuron; test: Inhibition of autophagy in C57BL6 mouse primary neuronal cells assessed as increase in p62 expression up to 5 uM after 24 hrs in presence of autophagic inhibitor BafA1 by DAPI staining based immunofluorescence assay; assay type: functional; method in brief: as §3
[25] = test system: SH-SY5Y; test: Inhibition of autophagy in human SH-SY5Y cells harboring wild type APP695 assessed as increase in p62 expression up to 5 uM after 24 hrs in presence of autophagic inhibitor BafA1 by DAPI staining based immunofluorescence assay; assay type: functional, cell-based; method in brief: as §3
[26] = test system: SH-SY5Y; test: Inhibition of alpha secretase in human SH-SY5Y cells harboring wild type APP695 assessed as increase in sAPPalpha level up to 5 uM after 24 hrs by DAPI staining based electro-chemiluminescence immunoassay; assay type: cell-based

SMILES: CN(C)Cc1ccccc1-c1ccc(NCCCN2CCCCC2)c(OCCCN2CCCCC2)c1
- fold change (FC) [4]: 30
- fold change (FC) [5]: 50
- IC50 [1]: 2.1 µM
- fold change (FC) [2]: 5.1
- fold change (FC) [3]: 4.5

SMILES: c1ccc(-c2cccc(OCCN3CCCCC3)c2)cc1
- IC50 [1]: 9.1 µM
- fold change (FC) [2]: 0.2
- fold change (FC) [3]: 0.1

SMILES: CN(C)Cc1ccccc1-c1ccc(NCCCN2CCCCC2)c(OCCN2CCCCC2)c1
- fold change (FC) [4]: 40
- inhibition [6]: Active
- inhibition [7]: Active
- Activity [8]: 476%
- inhibition [9]: < 10%
- fold change (FC) [5]: 30
- inhibition [10]: Active
- inhibition [11]: Active
- Activity [12]: 221%
- IC50 [1]: 2.8 µM
- inhibition [13]: Active
- Activity [14]: 130%
- inhibition [15]: Active
- inhibition [16]: Active
- Activity [17]: 591%
- inhibition [18]: Active
- inhibition [19]: Active
- fold change (FC) [2]: 3.6
- fold change (FC) [3]: 6.4
- inhibition [20]: Active
- Activity [21]: Non-Toxic
- inhibition [22]: Active
- Activity [23]: Non-Toxic
- inhibition [24]: Active
- inhibition [25]: Active
- inhibition [26]: Active

SMILES: CN(C)Cc1ccccc1-c1ccc(NCCN2CCCCC2)c(OCCCN2CCCCC2)c1
- IC50 [1]: 2 µM
- fold change (FC) [2]: 3.4
- fold change (FC) [3]: 4.5

SMILES: CN1CCN(Cc2ccccc2-c2ccc(NCCCN3CCCCC3)c(OCCN3CCCCC3)c2)CC1
- IC50 [1]: 2.6 µM
- fold change (FC) [2]: 3.7
- fold change (FC) [3]: 5.1

SMILES: CN(C)Cc1ccccc1-c1ccc(NCCN2CCCCC2)c(OCCCCN2CCCCC2)c1
- fold change (FC) [2]: 4.8
- fold change (FC) [3]: 4.4

Other lines, results leading:

- IC50 [1]: 2.8 µM
- fold change (FC) [2]: 1.7
- fold change (FC) [3]: 3.1
SMILES: c1ccc(-c2ccc(NCCCN3CCCCC3)c(OCCN3CCCCC3)c2)c(CN2CCOCC2)c1

- IC50 [1]: 2.1 µM
- fold change (FC) [2]: 2.5
- fold change (FC) [3]: 2.6
SMILES: c1cc(-c2ccc(NCCCN3CCCCC3)c(OCCN3CCCCC3)c2)ccc1CN1CCCCC1

- IC50 [1]: 1.5 µM
- fold change (FC) [2]: 2.5
- fold change (FC) [3]: 2.1
SMILES: CN(C)Cc1ccc(-c2ccc(NCCCN3CCCCC3)c(OCCN3CCCCC3)c2)cc1

- IC50 [1]: 5.2 µM
- fold change (FC) [2]: 2.1
- fold change (FC) [3]: 2.4
SMILES: c1ccc(-c2ccc(NCCCN3CCCCC3)c(OCCN3CCCCC3)c2)cc1
